Measured values as given in article PMC10763849 (Journal of Enzyme Inhibition and Medicinal Chemistry, 2023).

Test system: HCT116 (KRAS(mut)/p53(wt)) cells xenograft
Assay: In vivo anti-tumour activity, HCT116 xenograft
Design: species or system BALB/c nude mice
Conditions: i.p. 10 mg/kg, every 3 d, five times; for body weight changes: BALB/c nude mice; for tumour volume compared with the vehicle group: HCT116 xenograft
How it was run: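 Six-week-old BALB/c nude mice received 1 × 10^7 HCT116 cells in 200 µL subcutaneously in the right flank. At 80–120 mm3, mice were randomised into four groups of 5. They were dosed i.p. in PBS pH 7.4 (0.2 ml) every 3 days ×5: vehicle or test compound at 1, 10 or 20 mg/kg; a second study used 10 mg/kg with reference inhibitors. Tumour volume was (min² × max)/2, with body weight recorded; mean ± SD.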

| SMILES | body weight changes | tumour volume compared with the vehicle group |
| --- | --- | --- |
| CN1CCN(Cc2ccc(Nc3ncc(Cl)c(Nc4ccccc4S(=O)(=O)N(C)C)n3)cc2)CC1 [TP0903] | stable trend | smaller than that of the vehicle group |
| O=C(CCCCCCC(=O)Nc1ccccc1)NO [SAHA, Vorinostat] | stable trend | smaller than that of the vehicle group |
